The source made the active and inactive calls. The rule behind the calls is not given here.
Experiments:
[1] = molecular target: 72 kDa type IV collagenase (Homo sapiens) (UniProt P08253); assay: Inhibition of human MMP2 (Tyr110 to Asp452 residues) expressed in yeast at 50 to 100 uM using Mca-Pro-LeuGly-Leu-Dpa-Ala-Arg-NH2.AcOH as substrate preincubated for 30 mins followed by substrate addition measured after 20 mins by fluorescence assay relative to control
Outline: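 Human recombinant MMP-2 (1.16 U/well) or MMP-12 (0.007 U/well) in 50 mM HEPES, 10 mM CaCl2, 0.05% Brij-35, pH 7.5. Enzyme and inhibitor pre-incubated 30 min at 37 °C, then OmniMMP fluorogenic substrate (4 μM) added. Fluorescence rise followed 20 min at ex/em 320/400 nm. Activity relative to no-inhibitor wells, with 200 μM NSA as 0%. Run in triplicate.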

[2] = system: Escherichia coli; assay: Effect on growth of Escherichia coli isolate Ah8.73 at 100 mg/L after 18 to 20 hrs by broth microdilution assay
Outline: (§1)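 Mueller-Hinton broth microdilution per CLSI, triplicate. blaNDM-1 clinical isolates grown from OD600 0.1 to 0.224 (~1–2 × 10^8 CFU/mL), diluted 3 μL into 4997 μL MH, and 100 μL added to 100 μL of compound (100 mg/L) alone. Incubated 37 °C for 18–20 h, then scored for growth.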

[3] = molecular target: Metallo-beta-lactamase type 2 (Serratia marcescens, UniProt P52699); assay: Inhibition of Serratia marcescens IMP1 expressed in Escherichia coli BL21(DE3) using fluorocillin as substrate preincubated for 10 mins followed by substrate addition measured after 20 mins by HTS assay
[4] = Selectivity ratio of compound effect for inhibition of bacterial MBP-fused NDM1 expressed in Escherichia coli BL21(DE3) to compound effect for inhibition of human MMP2 (Tyr110 to Asp452 residues) expressed in yeast
[5] = system: Bacteria; assay: Binding affinity to bacterial NDM-1 expressed in Escherichia coli BL21(DE3) assessed as intrinsic tryptophan fluorescence quenching up to 32 uM after 30 mins by luminescence spectrometric method relative to control
Outline: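 NDM-1 at 2 μM final in 50 mM HEPES pH 7.5 mixed with compound at 4–32 μM, incubated 30 min. Emission scanned 300–400 nm with excitation at 280 nm. Relative tryptophan fluorescence read at 348 nm, with buffer set to 0% and inhibitor-free NDM-1 to 100%. Control run with 2 μM L-tryptophan in place of enzyme.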

[6] = system: Escherichia coli; assay: Effect on growth of Escherichia coli isolate Ch8.69 at 100 mg/L after 18 to 20 hrs by broth microdilution assay; outline: as §1
[7] = system: Klebsiella pneumoniae; assay: Effect on growth of Klebsiella pneumoniae isolate Pd1.48 at 100 mg/L after 18 to 20 hrs by broth microdilution assay; outline: as §1
[8] = molecular target: Metallo-beta-lactamase type 2 (Klebsiella pneumoniae) (UniProt C7C422); assay: Inhibition of NDM1 in Klebsiella pneumoniae isolate Pd1.49 assessed as potentiation of imipenem-induced antibacterial activity by measuring imipenem MIC at 100 mg/L after 18 to 20 hrs by broth microdilution assay (reference value: 4 mg/L)
[9] = system: HEK293; assay: Cytotoxicity against HEK293 cells assessed as reduction in cell viability up to 400 uM after 4 to 24 hrs by Cell-titer blue reagent based spectrophotometric assay; conditions: human
Outline: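 HEK293 cells seeded at 10,000/well 12 h before treatment. Exposed to compound or DMSO vehicle for 4 or 24 h in DMEM with 10% serum and penicillin-streptomycin, n=6 per treatment per time point. Cell-Titer Blue added for 1 h, fluorescence read at 536ex/595em. Viability relative to vehicle (=1.0); ANOVA with Tukey post-hoc.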

[10] = molecular target: Metallo-beta-lactamase type 2 (Klebsiella pneumoniae) (UniProt C7C422); assay: Inhibition of NDM1 in Klebsiella pneumoniae isolate Pd1.48 assessed as potentiation of imipenem-induced antibacterial activity by measuring imipenem MIC at 100 mg/L after 18 to 20 hrs by broth microdilution assay (reference value: 8 mg/L)
[11] = molecular target: Metallo-beta-lactamase type 2 (Klebsiella pneumoniae) (UniProt C7C422); assay: Inhibition of NDM1 in Klebsiella pneumoniae isolate Cm1.62 assessed as potentiation of imipenem-induced antibacterial activity by measuring imipenem MIC at 100 mg/L after 18 to 20 hrs by broth microdilution assay (reference value: 16 mg/L)
[12] = system: Escherichia coli; assay: Inhibition of NDM1 in Escherichia coli isolate Ch8.72 assessed as potentiation of imipenem-induced antibacterial activity by measuring imipenem MIC at 100 mg/L after 18 to 20 hrs by broth microdilution assay (reference value: 16 mg/L)
[13] = system: Klebsiella pneumoniae; assay: Effect on growth of Klebsiella pneumoniae isolate Cm1.62 at 100 mg/L after 18 to 20 hrs by broth microdilution assay; outline: as §1
[14] = system: Bacteria; assay: Binding affinity to bacterial CoCoNDM-1 expressed in Escherichia coli BL21(DE3) assessed as metal stripping at 2 equiv by 1H NMR spectroscopic method
Outline: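 Apo-NDM-1 concentrated to ~1 mM and loaded with 2 equiv CoCl2. Samples in 50 mM HEPES, 150 mM NaCl, 10% D2O, pH 6.8. Compounds from 50–100 mM DMSO stocks titrated in ~5 μL aliquots. 1H spectra recorded at 292 K, 300.16 MHz.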

Chain of Metallo-beta-lactamase type 2 (Klebsiella pneumoniae) (C7C422 whole entry): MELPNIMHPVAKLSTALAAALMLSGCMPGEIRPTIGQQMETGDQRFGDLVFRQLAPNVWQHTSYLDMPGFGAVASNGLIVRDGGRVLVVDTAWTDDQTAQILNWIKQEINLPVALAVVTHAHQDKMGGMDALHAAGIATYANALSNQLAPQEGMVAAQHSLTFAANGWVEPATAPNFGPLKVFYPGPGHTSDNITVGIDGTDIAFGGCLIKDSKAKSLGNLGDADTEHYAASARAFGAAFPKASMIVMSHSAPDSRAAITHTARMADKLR
Chain of Metallo-beta-lactamase type 2 (P52699 whole entry, the tested form may be a part): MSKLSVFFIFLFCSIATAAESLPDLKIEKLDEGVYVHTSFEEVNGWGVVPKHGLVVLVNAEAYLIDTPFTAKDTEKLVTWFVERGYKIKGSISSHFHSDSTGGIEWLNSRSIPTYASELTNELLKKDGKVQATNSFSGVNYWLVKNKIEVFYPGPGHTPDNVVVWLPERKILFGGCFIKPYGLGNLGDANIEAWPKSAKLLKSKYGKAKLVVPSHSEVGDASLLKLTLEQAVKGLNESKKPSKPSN
Chain of 72 kDa type IV collagenase (Homo sapiens) (P08253 110-660 limits assumed): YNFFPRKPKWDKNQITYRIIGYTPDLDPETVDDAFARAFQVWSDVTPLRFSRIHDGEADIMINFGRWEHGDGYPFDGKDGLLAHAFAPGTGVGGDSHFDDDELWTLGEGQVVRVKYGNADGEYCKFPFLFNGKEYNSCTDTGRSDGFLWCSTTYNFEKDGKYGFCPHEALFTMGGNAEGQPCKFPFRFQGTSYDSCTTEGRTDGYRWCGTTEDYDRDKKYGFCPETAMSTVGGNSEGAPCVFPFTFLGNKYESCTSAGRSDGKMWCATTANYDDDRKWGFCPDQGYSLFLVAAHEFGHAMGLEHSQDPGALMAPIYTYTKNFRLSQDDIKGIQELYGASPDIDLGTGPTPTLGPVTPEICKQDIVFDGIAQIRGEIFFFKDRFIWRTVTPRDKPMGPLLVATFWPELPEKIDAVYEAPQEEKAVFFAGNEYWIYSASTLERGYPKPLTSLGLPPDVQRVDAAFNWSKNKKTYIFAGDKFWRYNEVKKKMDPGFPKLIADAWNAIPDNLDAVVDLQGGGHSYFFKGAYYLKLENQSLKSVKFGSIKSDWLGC

Nc1cccc(-c2cc(C(=O)O)nc(C(=O)O)c2)c1
inhibition [1]: < 50%
Activity [2]: Non-Toxic
IC50 [3]: 240 nM
Selectivity ratio [4]: 100 to 1000
Activity [5]: 50 to 60%
Activity [6]: Non-Toxic
Activity [7]: Non-Toxic
MIC [8]: 1 µg/mL
Activity [9]: Non-Toxic
MIC [10]: 0.5 µg/mL
MIC [11]: 1 µg/mL
MIC [12]: 0.5 µg/mL
Activity [13]: Non-Toxic
Activity [14]: Active
